Our source for the CC50 and EC50 values is ChEMBL document CHEMBL1147827, “A pyrimidine-pyrazolone nucleoside chimera with potent in vitro anti-orthopoxvirus activity” (Bioorg Med Chem Lett, 2006).

The subject of one assay is HFF. The experiment in a line: Cytotoxicity against human HFF cells by neutral red uptake. It is filed as functional. In outline:
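Uninfected HFF cells in 96-well plates were exposed to various drug concentrations for 7 days, then stained with neutral red.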

Assay [1] relates to Cowpox virus. The experiment in a line: Antiviral activity against Cowpox virus Brighton in HFF cells assessed as reduction in plaque formation. It is filed as functional, organism-based.
Another assay relates to Vaccinia virus. The experiment in a line: Antiviral activity against Vaccinia virus Copenhagen in HFF cells assessed as reduction in plaque formation. The class given is functional, organism-based. The conditions noted are these: Orthopoxvirus vaccinia.
Assay [2] concerns Cowpox virus. The experiment in a line: Antiviral activity against Cowpox virus Brighton in HFF cells assessed as reduction in cytopathogenicity. The class given is functional, organism-based. (Protection from cytopathic effect is a common read-out in antiviral testing.)

Usually CC50 stands for the concentration at which the toxic effect on the cells reaches its halfway point. What is called EC50 is the midpoint of the concentration-response curve.

For `CC(=O)OC[C@H]1O[C@@H](n2cc(/C=C3\C(=O)N(c4ccccc4)N=C3C)c(=O)[nH]c2=O)C[C@@H]1OC(C)=O`, in the assay on HFF, the CC50 is above 252 µM. For the same molecule, the EC50 in the assay with Cowpox virus [1] came to 48 µM; in the assay with Vaccinia virus, 56 µM; in the assay with Cowpox virus [2], 33.7 µM.
Molecule `Nc1ccn(C[C@@H](CO)OCP(=O)(O)O)c(=O)n1` [CIDOFOVIR] showed a CC50 in the assay on HFF above 317 µM. Besides, the EC50 was 20 µM in the assay with Vaccinia virus and 7.1 µM in the assay on Cowpox virus [2].
